ChEMBL document CHEMBL4699419, “Antileishmanial assessment of isoxazole derivatives against L. donovani” (RSC Med Chem, 2020)

What was measured:
[1] = tested on: Leishmania donovani; assay: Antileishmanial activity against late log phase promastigote stage of Leishmania donovani MHOM/IN/80/Dd8 harboring luciferase reporter gene incubated for 72 hrs by Steady-Glo luminescence assay; format: functional, organism-based
Method in brief: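 Luciferase-transfected promastigotes kept at 25 ± 1 °C in medium 199 + 10% heat-inactivated FCS + G418 (20 μg ml–1). Late-log cells (5 × 10^5 per well) grown 72 h with graded compound concentrations from DMSO, DMSO dilution controls. Aliquot mixed 1:1 with Steady-Glo, luminescence (RLU) read; % inhibition vs control. IC50 by Probit regression, three independent experiments.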

[2] = tested on: Leishmania donovani; assay: Antileishmanial activity against Leishmania donovani MHOM/IN/80/Dd8 promastigotes harboring luciferase reporter gene infected in mouse J774 cells assessed as inhibition of amastigote growth incubated for 72 hrs by Steady-Glo luminescence assay; format: functional, organism-based
Method in brief: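 J774A.1 mouse macrophages (2 × 10^5 per well, RPMI-1640 + 10% FCS, 37 °C CO2) infected after 24 h with stationary-phase luciferase-transgenic promastigotes at 1:10 macrophage:parasite; compounds in complete medium for 72 h at 37 °C. Medium swapped for PBS, Steady-Glo added, luminescence read; % inhibition vs untreated control RLU. IC50 by Probit log dose/response regression, three independent experiments.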

[3] = Cytotoxicity against mouse J774A1 cells assessed as reduction in cell viability incubated for 48 hrs by MTT assay; format: cell-based, J774.A1
Method in brief: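 J774A.1 macrophages, 0.2 × 10^6 per well, incubated overnight at 37 °C in 5% CO2, then exposed to compounds in DMSO for 48 h, with DMSO dilutions as controls. Viability read by MTT formazan at 600 nm. CC50 = 50% viability reduction versus medium-only cells, from probit regression; three independent experiments.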

[4] = Selectivity index, ratio of CC50 for mouse J774.A1 cells to IC50 for amastigote form of Leishmania donovani MHOM/IN/80/Dd8; format: toxicity; conditions: read-out: Ratio CC50/IC50
Method in brief: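 Macrophages infected at a 1:10 ratio with stationary promastigotes, then treated 72 h at 37 °C; luminescence read with Steady-Glo. IC50 values from probit analysis.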

[5] = Leishmania donovani, MHOM/IN/80/Dd8, 72 h, read-out: IC50
[6] = Leishmania donovani, MHOM/IN/80/Dd8, J774, 72 h, read-out: IC50

SMILES	IC50 [1, 5]	IC50 [2, 6]	CC50 at 48 h [3]	selectivity ratio [4]	IC50 [1]	IC50 [2]
O=C(NCc1ccc(F)cc1)c1c([N+](=O)[O-])noc1-c1ccc(Cl)cc1	1.16 µM	19.4 µM	91.9 µM	4.72		
COC(=O)c1c(NCc2ccc(C(C)(C)C)cc2)noc1-c1ccc([N+](=O)[O-])cc1	49.7 µM	8.16 µM	81.4 µM	9.69		
COC(=O)c1c(NCCNc2ccnc3cc(Cl)ccc23)noc1-c1cc2c(cc1[N+](=O)[O-])OCO2	2.04 µM	1.49 µM	3.7 µM	2.48		
COC(=O)c1c(NCc2ccc(OC)cc2)noc1-c1ccc(Cl)cc1Cl	3.09 µM	23.9 µM	34.6 µM	1.5		
COC(=O)c1c([N+](=O)[O-])noc1-c1cccc(-c2cnco2)c1	0.77 µM	4.8 µM	19.7 µM	3.6		
O=C(NCc1cccc(Cl)c1Cl)c1c([N+](=O)[O-])noc1-c1ccc(Cl)cc1	2.9 µM	19.6 µM	73.7 µM	3.76		
CCCNC(=O)c1c([N+](=O)[O-])noc1-c1ccc(Cl)cc1					Not Active	Not Active
O=C(NCc1ccc(F)cc1)c1c([N+](=O)[O-])noc1-c1ccc([N+](=O)[O-])cc1					Not Active	Not Active
COC(=O)c1c(NCCCN2CCOCC2)noc1-c1ccc([N+](=O)[O-])cc1	33.8 µM	4.53 µM	71.8 µM	15.8		
CCN(CC)CCNc1noc(-c2cc3c(cc2[N+](=O)[O-])OCO3)c1C(=O)OC					Not Active	Not Active
COc1ccc(CNC(=O)c2c([N+](=O)[O-])noc2-c2ccc([N+](=O)[O-])cc2)cc1OC	1.3 µM					Nd(Toxic)
COc1ccc(CNC(=O)c2c([N+](=O)[O-])noc2-c2ccc(Cl)cc2)cc1	2.67 µM	9.41 µM	89.5 µM	9.5		
COC(=O)c1c(NCCCCNc2ccnc3cc(Cl)ccc23)noc1-c1ccc([N+](=O)[O-])cc1	2.85 µM	1.84 µM	136 µM	73.8		
COC(=O)c1c(NCCCNc2ccnc3cc(Cl)ccc23)noc1-c1ccccc1[N+](=O)[O-]	1.98 µM					Not Active
O=C(NCc1ccccc1)c1c([N+](=O)[O-])noc1-c1ccc(Cl)cc1Cl	1.32 µM					Nd(Toxic)
COC(=O)c1c(NCc2ccc(OC)cc2OC)noc1-c1cc2c(cc1[N+](=O)[O-])OCO2					Not Active	Not Active
COC(=O)c1c([N+](=O)[O-])noc1-c1ccccc1	2.17 µM					Not Active
COC(=O)c1c(NCc2cccc(OC)c2)noc1-c1cc2c(cc1[N+](=O)[O-])OCO2					Not Active	Not Active
COC(=O)c1c(NCCCNc2ccnc3cc(Cl)ccc23)noc1-c1ccccc1F	16.8 µM					Not Active
COC(=O)c1c([N+](=O)[O-])noc1-c1ccc(F)cc1	2.1 µM					Not Active
O=C(NCc1ccccc1)c1c([N+](=O)[O-])noc1-c1ccc([N+](=O)[O-])cc1					Not Active	Not Active
CCN(CC)CCNc1noc(-c2ccc(Cl)cc2Cl)c1C(=O)OC					Not Active	Not Active
COC(=O)c1c(NCc2ccc(OC)cc2)noc1-c1ccc([N+](=O)[O-])cc1					Not Active	Not Active
O=C(NCCN1CCOCC1)c1c([N+](=O)[O-])noc1-c1ccc(Cl)cc1					Not Active	Not Active
COC(=O)c1c([N+](=O)[O-])noc1-c1ccc([N+](=O)[O-])cc1	0.67 µM					Not Active

SMILES	IC50 [1, 5]	IC50 [2, 6]	CC50 at 48 h [3]	selectivity ratio [4]	IC50 [1]	IC50 [2]
O=C(O)c1c([N+](=O)[O-])noc1-c1cc2c(cc1[N+](=O)[O-])OCO2					Not Active	Not Active
COC(=O)c1c(NCc2ccc(OC)cc2)noc1-c1cc2c(cc1[N+](=O)[O-])OCO2					Not Active	Not Active
O=C(NCc1cccc(Br)c1)c1c([N+](=O)[O-])noc1-c1ccc([N+](=O)[O-])cc1					Not Active	Not Active
COC(=O)c1c([N+](=O)[O-])noc1-c1cccc(-c2cccs2)c1	38.4 µM					Not Active
O=C(NCc1cccc(Br)c1)c1c([N+](=O)[O-])noc1-c1ccc(Cl)cc1					Not Active	Not Active
O=C(O)c1c([N+](=O)[O-])noc1-c1ccc([N+](=O)[O-])cc1	19 µM					Not Active
O=C(c1c([N+](=O)[O-])noc1-c1ccc(Cl)cc1)N1CCOCC1					Not Active	Not Active
O=C(Nc1ccccc1)c1c([N+](=O)[O-])noc1-c1ccc([N+](=O)[O-])cc1					Not Active	Not Active
COC(=O)c1c(NCc2ccc(C(C)(C)C)cc2)noc1-c1ccc(Cl)cc1Cl	> 50 µM	> 50 µM				
COC(=O)c1c(NCc2ccc(OC)c(OC)c2)noc1-c1cc2c(cc1[N+](=O)[O-])OCO2					Not Active	Not Active
COC(=O)c1c(NCc2cccc(OC)c2)noc1-c1ccc([N+](=O)[O-])cc1					Not Active	Not Active
COC(=O)c1c([N+](=O)[O-])noc1-c1ccc(Cl)cc1	1.79 µM					Not Active
COC(=O)c1c([N+](=O)[O-])noc1-c1ccccc1[N+](=O)[O-]	4.01 µM					Not Active
COC(=O)c1c(NCc2ccccc2)noc1-c1cc2c(cc1[N+](=O)[O-])OCO2	> 50 µM					Not Active
COC(=O)c1c(NCc2ccc(OC)c(OC)c2)noc1-c1ccc([N+](=O)[O-])cc1					Not Active	Not Active
COc1cccc(CNC(=O)c2c([N+](=O)[O-])noc2-c2ccc([N+](=O)[O-])cc2)c1					Not Active	Not Active
COC(=O)c1c([N+](=O)[O-])noc1-c1ccc(Cl)c(Cl)c1	1.11 µM					Not Active
COC(=O)c1c(NCc2ccc(OC)cc2OC)noc1-c1ccc([N+](=O)[O-])cc1					Not Active	Not Active
COC(=O)c1c(NCc2ccc(F)cc2)noc1-c1ccc([N+](=O)[O-])cc1					Not Active	Not Active
O=C(NCc1cccc(Cl)c1Cl)c1c([N+](=O)[O-])noc1-c1ccc([N+](=O)[O-])cc1					Not Active	Not Active
COC(=O)c1c([N+](=O)[O-])noc1-c1ccc(C(F)(F)F)cc1	0.66 µM					Not Active
O=C(NCc1ccccc1)c1c([N+](=O)[O-])noc1-c1ccc(Cl)cc1					Not Active	Not Active
CC(C)CCNC(=O)c1c([N+](=O)[O-])noc1-c1ccc(Cl)cc1					Not Active	Not Active
COC(=O)c1c([N+](=O)[O-])noc1-c1cccc([N+](=O)[O-])c1	2.49 µM					Not Active
